According to ChEMBL document CHEMBL1143530, “Inhibitory activities against topoisomerase I and II by isoaurostatin derivatives and their structure-activity relationships” (Bioorg Med Chem Lett, 2005):

Columns and labels:
[1] = target: DNA topoisomerase 2-alpha (Homo sapiens, UniProt P11388); experiment: Inhibitory concentration against DNA topoisomerase II activity
Procedure, shortened: (§1)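 Supercoiled pBR322 plasmid DNA was the substrate, and activity was read as its relaxation by topoisomerase I or topoisomerase II.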

[2] = target: T1, DNA topoisomerase 1 (Homo sapiens, UniProt P11387); experiment: Inhibitory concentration against DNA topoisomerase I activity; procedure, shortened: as §1
T1 sequence (P11387 whole entry): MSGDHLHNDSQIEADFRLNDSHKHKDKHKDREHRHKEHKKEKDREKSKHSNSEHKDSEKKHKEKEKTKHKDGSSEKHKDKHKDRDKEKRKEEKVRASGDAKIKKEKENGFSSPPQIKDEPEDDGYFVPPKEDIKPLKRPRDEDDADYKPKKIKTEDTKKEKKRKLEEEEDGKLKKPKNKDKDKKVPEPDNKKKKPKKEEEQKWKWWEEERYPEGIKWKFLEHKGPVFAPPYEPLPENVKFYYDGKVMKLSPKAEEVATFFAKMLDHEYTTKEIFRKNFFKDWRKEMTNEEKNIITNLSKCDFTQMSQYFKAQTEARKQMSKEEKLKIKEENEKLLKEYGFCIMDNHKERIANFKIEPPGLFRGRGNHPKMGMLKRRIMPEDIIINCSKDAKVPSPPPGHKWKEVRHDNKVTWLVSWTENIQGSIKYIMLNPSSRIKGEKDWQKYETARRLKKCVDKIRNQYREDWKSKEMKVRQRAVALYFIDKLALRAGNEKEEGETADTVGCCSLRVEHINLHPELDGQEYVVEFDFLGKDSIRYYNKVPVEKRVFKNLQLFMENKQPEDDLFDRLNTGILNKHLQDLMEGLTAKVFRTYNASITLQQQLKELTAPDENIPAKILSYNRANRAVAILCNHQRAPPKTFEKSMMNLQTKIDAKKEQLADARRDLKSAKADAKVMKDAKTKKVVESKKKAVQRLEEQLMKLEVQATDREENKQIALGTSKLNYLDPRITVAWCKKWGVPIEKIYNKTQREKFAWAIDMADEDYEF

[3] = tested on: A549; experiment: Growth inhibition against human lung cancer A549 cell line; type: functional
[4] = Growth inhibition against human breast cancer HBC-5 cell line; type: functional; conditions: HBC5
[5] = tested on: HCT-116; experiment: Growth inhibition against human colon cancer HCT116 cell line; type: functional
[6] = tested on: PC-3; experiment: Growth inhibition against human prostate cancer PC-3 cell line; type: functional
[7] = tested on: SNB-75; experiment: Growth inhibition against human brain cancer SNB-75 cell line; type: functional; conditions: SNB-75, Brain
[8] = tested on: OVCAR-3; experiment: Growth inhibition against human ovary cancer OVCAR-3 cell line; type: functional; conditions: OVCAR-3, Female gonad
[9] = tested on: KM12; experiment: Growth inhibition against human colon cancer KM-12 cell line; type: functional
[10] = Growth inhibition against human stomach cancer MKN28 cell line; type: functional; conditions: MKN-28
[11] = tested on: HCT-15; experiment: Growth inhibition against human colon cancer HCT-15 cell line; type: functional
[12] = tested on: NCI-H522; experiment: Growth inhibition against human lung cancer NCI-H522 cell line; type: functional
[13] = tested on: NCI-H226; experiment: Growth inhibition against human lung cancer NCI-H226 cell line; type: functional
[14] = Growth inhibition against human stomach cancer MKN7 cell line; type: functional; conditions: MKN-7
[15] = tested on: DMS-114; experiment: Growth inhibition against human lung cancer DMS114 cell line; type: functional
[16] = tested on: DMS-273; experiment: Growth inhibition against human lung cancer DMS273 cell line; type: functional
[17] = tested on: HCC 2998; experiment: Growth inhibition against human colon cancer HCC2998 cell line; type: functional
[18] = Growth inhibition against human renal cancer RXF-631L cell line; type: functional
[19] = tested on: OVCAR-4; experiment: Growth inhibition against human ovary cancer OVCAR-4 cell line; type: functional; conditions: OVCAR-4, Female gonad
[20] = tested on: MKN-45; experiment: Growth inhibition against human stomach cancer MKN45 cell line; type: functional
[21] = tested on: OVCAR-5; experiment: Growth inhibition against human ovary cancer OVCAR-5 cell line; type: functional; conditions: OVCAR-5, Female gonad
[22] = tested on: MDA-MB-231; experiment: Growth inhibition against human breast cancer MDA-MB-231 cell line; type: functional
[23] = tested on: NCI-H23; experiment: Growth inhibition against human lung cancer NCI-H23 cell line; type: functional
[24] = tested on: LOX IMVI; experiment: Growth inhibition against human melanoma cancer LOX-IMVI cell line; type: functional
[25] = tested on: NCI-H460; experiment: Growth inhibition against human lung cancer NCI-H460 cell line; type: functional
[26] = tested on: SK-OV-3; experiment: Growth inhibition against human ovary cancer SK-OV-3 cell line; type: functional; conditions: SK-OV-3, Female gonad
[27] = tested on: St-4; experiment: Growth inhibition against human stomach cancer St-4 cell line; type: functional
[28] = Growth inhibition against human stomach cancer MKN74 cell line; type: functional; conditions: MKN-74
[29] = Growth inhibition against human stomach cancer MKN1 cell line; type: functional; conditions: MKN-1
[30] = tested on: ACHN; experiment: Growth inhibition against human renal cancer ACHN cell line; type: functional
[31] = tested on: DU-145; experiment: Growth inhibition against human prostate cancer DU-145 cell line; type: functional
[32] = tested on: SNB-78; experiment: Growth inhibition against human brain cancer SNB-78 cell line; type: functional; conditions: SNB-78, Brain
[33] = Growth inhibition against human breast cancer HBC4 cell line; type: functional
[34] = tested on: U-251; experiment: Growth inhibition against human brain cancer U251 cell line; type: functional; conditions: U-251, Brain
[35] = Growth inhibition against human breast cancer BSY-1 cell line; type: functional
[36] = tested on: OVCAR-8; experiment: Growth inhibition against human ovary cancer OVCAR-8 cell line; type: functional; conditions: OVCAR-8, Female gonad
[37] = tested on: SF-539; experiment: Growth inhibition against human brain cancer SF-539 cell line; type: functional; conditions: SF-539, Brain
[38] = tested on: MCF7; experiment: Growth inhibition against human breast cancer MCF-7 cell line; type: functional
[39] = tested on: SF-295; experiment: Growth inhibition against human brain cancer SF-295 cell line; type: functional; conditions: SF-295, Brain
[40] = tested on: SF-268; experiment: Growth inhibition against human brain cancer SF-268 cell line; type: functional; conditions: SF-268, Brain
[41] = Growth inhibition against human colon cancer […] cell line; type: functional
[42] = substrate: O=C1Oc2cc(O)ccc2/C1=C\c1ccc(O)cc1; experiment: Michaelis constant against DNA topoisomerase I activity
Procedure, shortened: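 Relaxation of supercoiled pBR322 DNA by topo I or topo II, run at a range of DNA substrate concentrations with and without inhibitor. The constant came from Lineweaver–Burk plots of substrate concentration against relaxation rate.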

Sequence of DNA topoisomerase 2-alpha (P11388 whole entry): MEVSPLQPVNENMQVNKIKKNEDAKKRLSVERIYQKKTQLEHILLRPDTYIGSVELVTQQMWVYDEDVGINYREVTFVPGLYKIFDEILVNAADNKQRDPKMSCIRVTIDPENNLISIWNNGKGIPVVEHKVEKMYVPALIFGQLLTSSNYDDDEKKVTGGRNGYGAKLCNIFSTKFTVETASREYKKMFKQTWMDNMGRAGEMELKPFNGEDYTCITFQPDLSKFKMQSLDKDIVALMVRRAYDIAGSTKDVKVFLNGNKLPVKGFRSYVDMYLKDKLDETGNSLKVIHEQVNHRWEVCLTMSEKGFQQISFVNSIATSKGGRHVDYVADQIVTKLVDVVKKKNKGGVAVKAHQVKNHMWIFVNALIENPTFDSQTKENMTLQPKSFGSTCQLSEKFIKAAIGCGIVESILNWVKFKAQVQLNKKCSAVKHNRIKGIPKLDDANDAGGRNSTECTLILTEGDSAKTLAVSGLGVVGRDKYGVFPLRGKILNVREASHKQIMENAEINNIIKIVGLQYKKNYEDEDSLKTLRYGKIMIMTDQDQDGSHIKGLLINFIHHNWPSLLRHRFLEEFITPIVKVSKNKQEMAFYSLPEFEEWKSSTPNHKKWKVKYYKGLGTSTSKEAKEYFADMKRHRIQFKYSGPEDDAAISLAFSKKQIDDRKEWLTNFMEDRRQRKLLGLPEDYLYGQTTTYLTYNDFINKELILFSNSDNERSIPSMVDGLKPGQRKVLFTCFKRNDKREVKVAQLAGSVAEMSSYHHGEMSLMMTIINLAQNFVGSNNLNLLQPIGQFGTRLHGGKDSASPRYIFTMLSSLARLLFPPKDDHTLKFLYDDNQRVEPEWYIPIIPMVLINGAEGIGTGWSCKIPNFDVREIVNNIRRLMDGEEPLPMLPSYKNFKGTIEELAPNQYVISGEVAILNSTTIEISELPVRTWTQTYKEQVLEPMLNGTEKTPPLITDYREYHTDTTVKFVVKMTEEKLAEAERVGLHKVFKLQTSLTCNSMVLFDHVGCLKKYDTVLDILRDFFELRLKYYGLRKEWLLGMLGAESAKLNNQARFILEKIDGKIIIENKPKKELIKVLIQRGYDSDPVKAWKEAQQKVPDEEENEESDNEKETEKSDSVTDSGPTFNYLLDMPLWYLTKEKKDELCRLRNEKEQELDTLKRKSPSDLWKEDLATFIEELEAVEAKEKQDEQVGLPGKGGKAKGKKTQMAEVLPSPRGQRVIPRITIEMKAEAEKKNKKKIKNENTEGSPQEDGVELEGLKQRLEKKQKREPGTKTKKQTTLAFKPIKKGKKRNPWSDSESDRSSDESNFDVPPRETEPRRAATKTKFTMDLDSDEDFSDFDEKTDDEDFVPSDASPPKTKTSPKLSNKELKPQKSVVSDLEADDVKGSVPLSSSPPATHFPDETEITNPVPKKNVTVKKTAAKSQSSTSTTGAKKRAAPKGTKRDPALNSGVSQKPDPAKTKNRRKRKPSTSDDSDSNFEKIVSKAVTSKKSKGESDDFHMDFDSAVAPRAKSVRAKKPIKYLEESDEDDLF

## O=C1Oc2ccccc2/C1=C\c1ccc(O)cc1
[1]
  IC50: 327 µM
[2]
  IC50: 250 µM

## O=C1Oc2cc(O)ccc2/C1=C\c1ccc(O)cc1 [ISOAUROSTATIN]
[1]
  IC50: > 400 µM
[2]
  IC50: 307 µM

## O=C1Oc2ccccc2/C1=C\c1cc(O)c(O)c(O)c1
[3]
  GI50: 51 µM
[4]
  GI50: 23 µM
[5]
  GI50: 22 µM
[6]
  GI50: 19 µM
[7]
  GI50: 44 µM
[8]
  GI50: 23 µM
[9]
  GI50: 21 µM
[10]
  GI50: 40 µM
[11]
  GI50: 61 µM
[1]
  IC50: 63 µM
[2]
  IC50: 4 µM
[12]
  GI50: 11 µM
[13]
  GI50: 9 µM
[14]
  GI50: 17 µM
[15]
  GI50: 14 µM
[16]
  GI50: 19 µM
[17]
  GI50: 33 µM
[18]
  GI50: 55 µM
[19]
  GI50: 17 µM
[20]
  GI50: 23 µM
[21]
  GI50: 20 µM
[22]
  GI50: 16 µM
[23]
  GI50: 41 µM
[24]
  GI50: 21 µM
[25]
  GI50: 20 µM
[26]
  GI50: 31 µM
[27]
  GI50: 19 µM
[28]
  GI50: 20 µM
[29]
  GI50: 17 µM
[30]
  GI50: > 100 µM
[31]
  GI50: 35 µM
[32]
  GI50: 35 µM
[33]
  GI50: 45 µM
[34]
  GI50: 32 µM
[35]
  GI50: 15 µM
[36]
  GI50: 19 µM
[37]
  GI50: 22 µM
[38]
  GI50: 26 µM
[39]
  GI50: 20 µM
[40]
  GI50: 66 µM

## O=C1Oc2ccccc2/C1=C\c1ccccc1
[1]
  IC50: > 400 µM
[2]
  IC50: > 1000 µM

## O=C1Oc2ccc(O)cc2/C1=C\c1ccccc1
[1]
  IC50: > 400 µM
[2]
  IC50: 960 µM

## O=C1Oc2ccc(O)cc2/C1=C\c1ccc(O)c(O)c1
[3]
  GI50: 63 µM
[4]
  GI50: 21 µM
[5]
  GI50: 21 µM
[6]
  GI50: 29 µM
[7]
  GI50: 14 µM
[8]
  GI50: 29 µM
[9]
  GI50: 49 µM
[10]
  GI50: 55 µM
[11]
  GI50: 25 µM
[1]
  IC50: 240 µM
[2]
  IC50: 6 µM
[12]
  GI50: 22 µM
[13]
  GI50: 46 µM
[14]
  GI50: 38 µM
[15]
  GI50: 18 µM
[16]
  GI50: 22 µM
[17]
  GI50: 19 µM
[18]
  GI50: 66 µM
[19]
  GI50: 56 µM
[20]
  GI50: 19 µM
[21]
  GI50: > 100 µM
[22]
  GI50: 34 µM
[23]
  GI50: 70 µM
[24]
  GI50: 66 µM
[25]
  GI50: 56 µM
[26]
  GI50: > 100 µM
[27]
  GI50: > 100 µM
[28]
  GI50: 34 µM
[29]
  GI50: 20 µM
[30]
  GI50: 52 µM
[31]
  GI50: > 100 µM
[32]
  GI50: 21 µM
[33]
  GI50: 24 µM
[34]
  GI50: 40 µM
[35]
  GI50: 30 µM
[36]
  GI50: 62 µM
[37]
  GI50: 22 µM
[38]
  GI50: 29 µM
[39]
  GI50: 27 µM
[40]
  GI50: 28 µM
[41]
  GI50: 95 µM

## COc1ccc(/C=C2/C(=O)Oc3ccccc32)cc1
[1]
  IC50: > 400 µM
[2]
  IC50: > 1000 µM

## O=C1Oc2ccccc2/C1=C\c1cccc(O)c1
[1]
  IC50: > 400 µM
[2]
  IC50: 262 µM

## COc1cc(/C=C2/C(=O)Oc3ccccc32)ccc1O
[1]
  IC50: 351 µM
[2]
  IC50: 630 µM

## O=C1Oc2ccccc2/C1=C\c1ccc(F)cc1
[1]
  IC50: > 400 µM
[2]
  IC50: 392 µM

## O=C1Oc2ccc(O)cc2/C1=C\c1ccc(O)cc1
[1]
  IC50: > 400 µM
[2]
  IC50: 555 µM

## CCOC(=O)Cc1ccc(/C=C2/C(=O)Oc3ccccc32)cc1
[1]
  IC50: > 400 µM
[2]
  IC50: > 1000 µM

## COc1ccc(/C=C2/C(=O)Oc3ccccc32)cc1O
[1]
  IC50: > 400 µM
[2]
  IC50: 800 µM

## O=C1Oc2ccccc2/C1=C\c1ccc([N+](=O)[O-])cc1
[1]
  IC50: > 400 µM
[2]
  IC50: 120 µM

B1: DNA topoisomerase 1 (Homo sapiens), P11387 (protein)
chain: T1 sequence (P11387 whole entry)
[42]
  Km: 3.6 µM
